ChEMBL document CHEMBL1139026, “Lipolanthionine peptides act as inhibitors of TLR2-mediated IL-8 secretion. Synthesis and structure-activity relationships” (J Med Chem, 2006)
Active and inactive are the calls of the source. The rule behind the calls is not given here. Residues, ends and D or L forms follow the SMILES beside them. *: point of attachment. X5 = CCCCCCCCCCCCCCCCCCCC(=O)N[C@@H](C*)C(=O)NCCCCCCCCCCCCCCCC; X2 = CCCCCCCCCCCCCCCCCC(=O)N[C@@H](C*)C(=O)NCCCCCCCCCCCCCCCC; X6 = CCCCCCCCCCCCCC(=O)N[C@@H](C*)C(=O)NCCCCCCCCCCCC; X3 = CCCCCCCCCCCCCC(=O)N[C@@H](C*)C(=O)NCCCCCCCCCC; X4 = CCCCCCCCCCCCCC(=O)N[C@@H](C*)C(=O)NCCCCCCCC; X7 = CCCCCCCCCCCCCC(=O)N[C@@H](C*)C(=O)NCCCCCC; Arachidoyl = CCCCCCCCCCCCCCCCCCCC(=O)*; Stearoyl = CCCCCCCCCCCCCCCCCC(=O)*; Myristoyl = CCCCCCCCCCCCCC(=O)*

Columns and labels:
Type in all cases: functional, cell-based
[1] = biological target: T1, Toll-like receptor 2 (Homo sapiens, UniProt O60603); test: Inhibition of TLR2-mediated IL-8 secretion in THP-1 cells
T1 sequence (O60603 whole entry): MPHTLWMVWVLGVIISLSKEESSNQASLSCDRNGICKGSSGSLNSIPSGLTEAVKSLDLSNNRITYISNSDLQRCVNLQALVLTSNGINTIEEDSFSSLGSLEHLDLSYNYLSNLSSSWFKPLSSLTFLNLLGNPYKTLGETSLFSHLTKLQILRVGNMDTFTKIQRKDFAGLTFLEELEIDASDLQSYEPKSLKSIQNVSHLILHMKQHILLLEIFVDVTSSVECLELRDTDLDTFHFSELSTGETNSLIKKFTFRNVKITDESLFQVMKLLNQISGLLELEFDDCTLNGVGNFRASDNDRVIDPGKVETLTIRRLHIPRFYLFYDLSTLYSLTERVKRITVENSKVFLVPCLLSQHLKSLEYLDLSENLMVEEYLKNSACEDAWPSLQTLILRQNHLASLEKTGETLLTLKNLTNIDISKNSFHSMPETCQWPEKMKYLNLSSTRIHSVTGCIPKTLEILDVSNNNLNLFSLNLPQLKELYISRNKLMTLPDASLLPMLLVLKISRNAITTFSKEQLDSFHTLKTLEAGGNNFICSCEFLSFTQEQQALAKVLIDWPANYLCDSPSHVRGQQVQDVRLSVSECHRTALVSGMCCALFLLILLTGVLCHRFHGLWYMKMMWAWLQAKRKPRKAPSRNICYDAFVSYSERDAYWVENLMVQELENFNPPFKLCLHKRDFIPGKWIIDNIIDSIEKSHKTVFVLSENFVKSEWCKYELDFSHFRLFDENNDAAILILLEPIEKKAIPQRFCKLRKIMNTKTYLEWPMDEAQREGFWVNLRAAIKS
In short: (§1)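 THP-1 cells, 4 × 10⁴ per well in RPMI 1640/10% FCS, were preincubated with peptides (0.78–25 µM, from 10 mM DMSO stocks) for 10 min at 37 °C. Pam3Cys-SK4-OH (50 nM) was then added for 5 h at 37 °C. IL-8 in cell-free supernatants was measured by matched-pair ELISA against DMSO-matched agonist controls. Triplicates, SD shown.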

[2] = tested on: THP-1; test: Cytotoxicity against THP1 cells by MTT assay
In short: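 THP-1 cells (RPMI 1640 with 10% FCS, 37 °C, 5% CO2) were exposed to lipolanthionine peptides plus Pam3Cys-SK4-OH (50 nM) for 5 h. After part of the supernatant was removed for ELISA, MTT (1 mg/mL) was added for 4 h. Formazan was dissolved in 10% SDS in 10 mM HCl. A570 was read relative to untreated control cells.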

[3] = biological target: T1, Toll-like receptor 2; test: Inhibition of TLR2 agonist Pam3Cys-Ser-(Lys)4-OH-mediated IL8 secretion in THP1 cells; set-up: scale not given: the % may be the effect or the level left; details: for Activity: THP-1; in short: as §1
[4] = biological target: T1, Toll-like receptor 2; test: Inhibition of TLR2 agonist Pam3Cys-Ser-(Lys)4-OH-mediated IL8 secretion in THP1 cells at 25 uM; details: THP-1
In short: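 THP-1 cells, 4 × 10⁴ per well, were preincubated for 10 min at 37 °C with peptide at a single 25 µM concentration (from 10 mM DMSO stock), with or without Pam3Cys-SK4-OH (50 nM), then incubated 5 h at 37 °C. IL-8 was measured by ELISA in cell-free supernatants and expressed relative to agonist plus equal-solvent control. Triplicates, SD.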

Activity [1]	Activity [3]	Activity [4]	IC50 [3] [µM]	Structure (SMILES)	Activity [2]
Active	inactive	–	–	CCCCCCCCCCCCCC(=O)N[C@H](CSC[C@@H](NC(=O)CCCCCCCCCCCCC)C(=O)N[C@@H](CO)C(=O)N[C@@H](CCCCN)C(=O)N[C@@H](CCCCN)C(=O)N[C@@H](CCCCN)C(=O)N[C@@H](CCCCN)C(N)=O)C(=O)O	inactive
Active	inactive	–	–	CCCCCCCCCCCCCC(=O)N[C@@H](CSC[C@@H](NC(=O)CCCCCCCCCCCCC)C(=O)N[C@@H](CO)C(=O)N[C@@H](CCCCN)C(=O)N[C@@H](CCCCN)C(=O)N[C@@H](CCCCN)C(=O)N[C@@H](CCCCN)C(N)=O)C(=O)O	inactive
Active	–	–	–	CCCCCCCCCCCCCCCCNC(=O)[C@H](CSC[C@H](NC(=O)CCCCCCCCC)C(=O)N[C@@H](CO)C(=O)N[C@@H](CCCCN)C(=O)N[C@@H](CCCCN)C(=O)N[C@@H](CCCCN)C(=O)N[C@@H](CCCCN)C(N)=O)NC(=O)CCCCCCCCC	inactive
Active	–	–	–	CCCCCCCCCCCCCC(=O)N[C@@H](CSC[C@H](NC(=O)CCCCCCCCCCCCC)C(=O)N[C@@H](CO)C(=O)N[C@@H](CCCCN)C(=O)N[C@@H](CCCCN)C(=O)N[C@@H](CCCCN)C(=O)N[C@@H](CCCCN)C(N)=O)C(=O)NCCCCCCCCCC (Myristoyl-C(X3)SKKKK-NH2)	inactive
Active	inactive	–	–	CCCCCCCCCCCCCC(=O)N[C@@H](CSC[C@H](NC(=O)CCCCCCCCCCCCC)C(=O)N[C@@H](CO)C(=O)N[C@@H](CCCCN)C(=O)N[C@@H](CCCCN)C(=O)N[C@@H](CCCCN)C(=O)N[C@@H](CCCCN)C(N)=O)C(=O)O	inactive
Active	inactive	–	–	CCCCCCCCCCCCCC(=O)N[C@@H](CSC[C@@H](NC(=O)CCCCCCCCCCCCC)C(=O)O)C(=O)N[C@@H](CO)C(=O)N[C@@H](CCCCN)C(=O)N[C@@H](CCCCN)C(=O)N[C@@H](CCCCN)C(=O)N[C@@H](CCCCN)C(N)=O	inactive
–	68%	–	5	CCCCCCCCCCCCCCCC(=O)O [PALMITIC ACID]	–
Active	–	–	–	CCCCCCCCCCCCCC(=O)N[C@@H](CSC[C@H](NC(=O)CCCCCCCCCCCCC)C(=O)N[C@@H](CO)C(=O)N[C@@H](CCCCN)C(=O)N[C@@H](CCCCN)C(=O)N[C@@H](CCCCN)C(=O)N[C@@H](CCCCN)C(N)=O)C(=O)NCCCCCCCC (Myristoyl-C(X4)SKKKK-NH2)	inactive
Active	–	–	–	CCCCCCCCCCCCCCNC(=O)[C@H](CSC[C@H](NC(=O)CCCCCCCCCCCCC)C(=O)N[C@@H](CO)C(=O)N[C@@H](CCCCN)C(=O)N[C@@H](CCCCN)C(=O)N[C@@H](CCCCN)C(=O)N[C@@H](CCCCN)C(N)=O)NC(=O)CCCCCCCCCCCCC	inactive
Active	–	–	–	CCCCCCCCCCCCCCCCNC(=O)[C@H](CSC[C@H](NC(=O)CCCCCCC)C(=O)N[C@@H](CO)C(=O)N[C@@H](CCCCN)C(=O)N[C@@H](CCCCN)C(=O)N[C@@H](CCCCN)C(=O)N[C@@H](CCCCN)C(N)=O)NC(=O)CCCCCCC	inactive
Active	–	Active	–	CCCCCCCCCCCCCCCCNC(=O)[C@H](CSC[C@H](NC(=O)CCCCCCCCCCC)C(=O)N[C@@H](CO)C(=O)N[C@@H](CCCCN)C(=O)N[C@@H](CCCCN)C(=O)N[C@@H](CCCCN)C(=O)N[C@@H](CCCCN)C(N)=O)NC(=O)CCCCCCCCCCC	inactive
Active	–	–	–	CCCCCCCCCCCCCC(=O)N[C@@H](CSC[C@H](NC(=O)CCCCCCCCCCCCC)C(=O)N[C@@H](CO)C(=O)N[C@@H](CCCCN)C(=O)N[C@@H](CCCCN)C(=O)N[C@@H](CCCCN)C(=O)N[C@@H](CCCCN)C(N)=O)C(=O)NCCCCCCCCCCCC (Myristoyl-C(X6)SKKKK-NH2)	inactive
Active	–	–	–	CCCCCCCCCCCCCCCCNC(=O)[C@H](CSC[C@H](NC(=O)CCCCC)C(=O)N[C@@H](CO)C(=O)N[C@@H](CCCCN)C(=O)N[C@@H](CCCCN)C(=O)N[C@@H](CCCCN)C(=O)N[C@@H](CCCCN)C(N)=O)NC(=O)CCCCC	inactive

More lines, now with the values behind:

Structure (SMILES)	Activity [1]	Activity [3]	Activity [4]	IC50 [3] [µM]	Activity [2]
CCCCCCCCCCCCCCCCNC(=O)[C@H](CSC[C@@H](NC(=O)CCCCCCCCCCCCC)C(=O)N[C@@H](CO)C(=O)N[C@@H](CCCCN)C(=O)N[C@@H](CCCCN)C(=O)N[C@@H](CCCCN)C(=O)N[C@@H](CCCCN)C(N)=O)NC(=O)CCCCCCCCCCCCC	Active	–	–	–	inactive
CCCCCCCCCCCCCCCCNC(=O)[C@@H](CSC[C@@H](NC(=O)CCCCCCCCCCCCC)C(=O)N[C@@H](CO)C(=O)N[C@@H](CCCCN)C(=O)N[C@@H](CCCCN)C(=O)N[C@@H](CCCCN)C(=O)N[C@@H](CCCCN)C(N)=O)NC(=O)CCCCCCCCCCCCC	Active	–	–	–	inactive
CCCCCCCCCCCCCCCCNC(=O)[C@H](CSC[C@H](NC(=O)CCCCCCCCCCCCC)C(=O)N[C@@H](CO)C(=O)N[C@@H](CCCCN)C(=O)N[C@@H](CCCCN)C(=O)N[C@@H](CCCCN)C(=O)N[C@@H](CCCCN)C(N)=O)NC(=O)CCCCCCCCCCCCC	Active	–	Active	–	inactive
CCCCCCCCCCCCCC(=O)N[C@@H](CSC[C@H](NC(=O)CCCCCCCCCCCCC)C(=O)N[C@@H](CO)C(=O)N[C@@H](CCCCN)C(=O)N[C@@H](CCCCN)C(=O)N[C@@H](CCCCN)C(=O)N[C@@H](CCCCN)C(N)=O)C(=O)NCCCCCC (Myristoyl-C(X7)SKKKK-NH2)	–	–	–	–	inactive
CCCCCCCCCCCCCCCCNC(=O)[C@H](CS(=O)(=O)C[C@H](NC(=O)CCCCCCCCCCCCCCC)C(=O)N[C@@H](CO)C(=O)N[C@@H](CCCCN)C(=O)N[C@@H](CCCCN)C(=O)N[C@@H](CCCCN)C(=O)N[C@@H](CCCCN)C(N)=O)NC(=O)CCCCCCCCCCCCCCC	Active	–	–	–	inactive
CCCCCCCCCCCCCCCCCCCC(=O)N[C@@H](CSC[C@H](NC(=O)CCCCCCCCCCCCCCCCCCC)C(=O)N[C@@H](CO)C(=O)N[C@@H](CCCCN)C(=O)N[C@@H](CCCCN)C(=O)N[C@@H](CCCCN)C(=O)N[C@@H](CCCCN)C(N)=O)C(=O)NCCCCCCCCCCCCCCCC (Arachidoyl-C(X5)SKKKK-NH2)	Active	–	–	–	inactive
CCCCCCCCCCCCCCCCCC(=O)N[C@@H](CSC[C@H](NC(=O)CCCCCCCCCCCCCCCCC)C(=O)N[C@@H](CO)C(=O)N[C@@H](CCCCN)C(=O)N[C@@H](CCCCN)C(=O)N[C@@H](CCCCN)C(=O)N[C@@H](CCCCN)C(N)=O)C(=O)NCCCCCCCCCCCCCCCC (Stearoyl-C(X2)SKKKK-NH2)	Active	–	–	–	inactive
CCCCCCCCCCCCCCCCNC(=O)[C@H](C[S+]([O-])C[C@H](NC(=O)CCCCCCCCCCCCCCC)C(=O)N[C@@H](CO)C(=O)N[C@@H](CCCCN)C(=O)N[C@@H](CCCCN)C(=O)N[C@@H](CCCCN)C(=O)N[C@@H](CCCCN)C(N)=O)NC(=O)CCCCCCCCCCCCCCC (some centres undefined)	Active	–	–	–	inactive
CCCCCCCCCCCCCCCCNC(=O)[C@@H](CSC[C@H](NC(=O)CCCCCCCCCCCCC)C(=O)N[C@@H](CO)C(=O)N[C@@H](CCCCN)C(=O)N[C@@H](CCCCN)C(=O)N[C@@H](CCCCN)C(=O)N[C@@H](CCCCN)C(N)=O)NC(=O)CCCCCCCCCCCCC	Active	–	–	–	inactive
CCCCCCCCCCCCCCCCNC(=O)[C@H](CSC[C@H](NC(=O)CCCCCCCCCCCCCCC)C(=O)N[C@@H](CO)C(=O)N[C@@H](CCCCN)C(=O)N[C@@H](CCCCN)C(=O)N[C@@H](CCCCN)C(=O)N[C@@H](CCCCN)C(N)=O)NC(=O)CCCCCCCCCCCCCCC	Active	–	Active	–	inactive
CCCCCCCCCCCCCCCCCCNC(=O)[C@H](CSC[C@H](NC(=O)CCCCCCCCCCCCC)C(=O)N[C@@H](CO)C(=O)N[C@@H](CCCCN)C(=O)N[C@@H](CCCCN)C(=O)N[C@@H](CCCCN)C(=O)N[C@@H](CCCCN)C(N)=O)NC(=O)CCCCCCCCCCCCC	Active	–	–	–	inactive
